ChEMBL document CHEMBL1137580, “Synthesis, potency, and in vivo profiles of quinoline containing histamine H3 receptor inverse agonists” (J Med Chem, 2007)
≈ marks a conversion by molar mass, not a printed value. Calls of active or inactive are those of the source. The rule behind the calls is not given here.

Legend:
[1] = Protein binding in monkey plasma; assay type: ADME, cell-free, Macaca mulatta; settings: rhesus monkey, read-out: PPB (converted)
[2] = Protein binding in rat plasma; assay type: ADME, cell-free; settings: read-out: PPB (converted)
[3] = Ratio of drug level in brain to blood in rat at 1 mg/kg, iv; assay type: ADME, organism-based; parameters: dose 1 mg/kg, route intravenous
Summary of the method: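 Rats given 1 mg/kg i.v.; brain and plasma concentrations measured 1 h after dosing by HPLC-MS, and the brain-to-plasma ratio was taken from these; n ≥ 3 animals.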

[4] = Half life in rat at 1 mg/kg, iv; assay type: ADME, organism-based; parameters: dose 1 mg/kg, route intravenous; settings: in vivo
Rattus norvegicus [5] = assay: Volume of distribution in rat at 1 mg/kg, iv; assay type: ADME, organism-based; parameters: dose 1 mg/kg, route intravenous; settings: in vivo
[6] = Clearance in rat at 1 mg/kg, iv; assay type: ADME, organism-based; parameters: dose 1 mg/kg, route intravenous; settings: in vivo
[7] = Oral bioavailability in rat at 1 mg/kg; assay type: ADME, organism-based; settings: in vivo
Summary of the method: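 Oral dosing in rats at 1 mg/kg, n = 3 animals; F (%) given as mean, SEM <20% of mean unless stated.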

Brain [8] = assay: Drug level in mouse brain at 1 mg/kg, ip; assay type: ADME, organism-based; parameters: dose 1 mg/kg, route intraperitoneal; settings: in vivo
Summary of the method: (§1)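 Mice dosed i.p. at 1 mg/kg; brain and blood sampled 1 h after dosing, concentrations by HPLC-MS; n ≥ 3, SEM <11% of mean unless stated.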

[9] = Ratio of drug level in brain to blood in mouse at 1 mg/kg, ip; assay type: ADME, organism-based; parameters: dose 1 mg/kg, route intraperitoneal; summary of the method: as §1
Brain [10] = assay: Drug level in rat brain at 1 mg/kg, iv; assay type: ADME, organism-based; parameters: dose 1 mg/kg, route intravenous; settings: in vivo
Summary of the method: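 Rats dosed i.v. at 1 mg/kg; brain concentration measured 1 h post-dose by HPLC-MS; n ≥ 3, SEM <11% of mean unless stated.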

[11] = Protein binding in dog plasma; assay type: ADME, cell-free, Canis lupus familiaris; settings: read-out: PPB (converted)
Rattus norvegicus [12] = assay: Memory enhancing effect in ip dosed adult rat by social recognition memory method; assay type: functional, organism-based
Summary of the method: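 Adult rat explores a juvenile 5 min, separated 2 h, re-exposed 5 min; compound or saline i.p. right after first exposure; investigation ratio (second/first time); ciproxifan 1 mg/kg standard; n ≥ 12, Dunnett's post hoc, P < 0.05; efficacious doses in mg/kg.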

Rattus norvegicus [13] = assay: Memory enhancing effect in ip dosed adult rat by five trial inhibitory avoidance method; assay type: functional, organism-based
Rattus norvegicus [14] = assay: Memory enhancing effect in ip dosed rat by five trial inhibitory avoidance method at 3 mg/kg; assay type: functional, organism-based; parameters: dose 3 mg/kg
Plasma [15] = assay: Drug level in rat plasma at 0.3 mg/kg; assay type: ADME, organism-based; parameters: dose 0.3 mg/kg; settings: in vivo
L-type calcium channel = L-type calcium channel (Homo sapiens, UniProt O60840+Q01668+Q13698+Q13936); assay: Inhibition of human L-type calcium channel at 10 uM
[16] = target: T1, Muscarinic acetylcholine receptor M4 (Homo sapiens) (UniProt P08173); assay: Inhibition of human muscarinic M4 receptor at 10 uM
T1 sequence (whole entry): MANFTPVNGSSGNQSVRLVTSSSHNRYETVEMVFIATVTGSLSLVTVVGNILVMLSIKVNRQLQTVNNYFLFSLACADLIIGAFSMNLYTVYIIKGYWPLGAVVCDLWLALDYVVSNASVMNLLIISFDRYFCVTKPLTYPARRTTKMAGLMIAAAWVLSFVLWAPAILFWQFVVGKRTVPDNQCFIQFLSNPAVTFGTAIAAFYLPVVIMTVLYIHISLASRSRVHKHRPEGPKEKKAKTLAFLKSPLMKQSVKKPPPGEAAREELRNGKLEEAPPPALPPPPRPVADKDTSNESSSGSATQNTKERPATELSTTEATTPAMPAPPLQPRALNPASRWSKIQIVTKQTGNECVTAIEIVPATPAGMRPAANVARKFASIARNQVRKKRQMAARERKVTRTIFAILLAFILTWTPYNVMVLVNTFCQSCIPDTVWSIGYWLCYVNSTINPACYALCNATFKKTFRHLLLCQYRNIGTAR

[17] = target: T2, Adenosine receptor A3 (Homo sapiens) (UniProt P0DMS8); assay: Inhibition of human adenosine A3 receptor at 10 uM
T2 sequence (whole entry): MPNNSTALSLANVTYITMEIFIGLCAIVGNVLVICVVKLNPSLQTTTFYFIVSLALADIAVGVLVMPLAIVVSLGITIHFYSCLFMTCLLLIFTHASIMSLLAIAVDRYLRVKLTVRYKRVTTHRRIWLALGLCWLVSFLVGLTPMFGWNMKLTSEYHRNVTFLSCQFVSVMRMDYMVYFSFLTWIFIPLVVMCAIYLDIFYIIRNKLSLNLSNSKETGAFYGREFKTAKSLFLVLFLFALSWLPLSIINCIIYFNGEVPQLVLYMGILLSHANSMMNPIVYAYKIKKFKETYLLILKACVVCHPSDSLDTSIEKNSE

Homo sapiens = species on record: Homo sapiens; assay: Inhibition of human sigma receptor at 10 uM
Cytochrome P450 1A2 = target: T3, Cytochrome P450 1A2 (Homo sapiens, UniProt P05177); assay: Inhibition of CYP1A2 at 10 to 20 uM; assay type: ADME
T3 sequence (P05177 whole entry): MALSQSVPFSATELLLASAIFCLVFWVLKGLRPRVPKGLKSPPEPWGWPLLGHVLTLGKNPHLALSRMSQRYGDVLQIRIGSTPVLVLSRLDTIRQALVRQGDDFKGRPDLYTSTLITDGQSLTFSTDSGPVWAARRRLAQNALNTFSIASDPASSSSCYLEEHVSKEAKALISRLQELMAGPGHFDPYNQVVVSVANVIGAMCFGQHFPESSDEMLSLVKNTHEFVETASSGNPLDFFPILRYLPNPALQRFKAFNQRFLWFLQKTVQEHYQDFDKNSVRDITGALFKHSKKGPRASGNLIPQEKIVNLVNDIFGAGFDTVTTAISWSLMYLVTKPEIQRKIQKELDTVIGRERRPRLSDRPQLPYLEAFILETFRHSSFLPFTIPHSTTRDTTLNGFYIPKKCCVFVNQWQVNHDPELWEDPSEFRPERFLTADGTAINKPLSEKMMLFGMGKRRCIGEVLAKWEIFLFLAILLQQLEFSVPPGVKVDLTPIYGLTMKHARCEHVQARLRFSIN

Cytochrome P450 2A6 = target: T4, Cytochrome P450 2A6 (Homo sapiens, UniProt P11509); assay: Inhibition of CYP2A6 at 10 to 20 uM; assay type: ADME
T4 sequence (P11509 whole entry): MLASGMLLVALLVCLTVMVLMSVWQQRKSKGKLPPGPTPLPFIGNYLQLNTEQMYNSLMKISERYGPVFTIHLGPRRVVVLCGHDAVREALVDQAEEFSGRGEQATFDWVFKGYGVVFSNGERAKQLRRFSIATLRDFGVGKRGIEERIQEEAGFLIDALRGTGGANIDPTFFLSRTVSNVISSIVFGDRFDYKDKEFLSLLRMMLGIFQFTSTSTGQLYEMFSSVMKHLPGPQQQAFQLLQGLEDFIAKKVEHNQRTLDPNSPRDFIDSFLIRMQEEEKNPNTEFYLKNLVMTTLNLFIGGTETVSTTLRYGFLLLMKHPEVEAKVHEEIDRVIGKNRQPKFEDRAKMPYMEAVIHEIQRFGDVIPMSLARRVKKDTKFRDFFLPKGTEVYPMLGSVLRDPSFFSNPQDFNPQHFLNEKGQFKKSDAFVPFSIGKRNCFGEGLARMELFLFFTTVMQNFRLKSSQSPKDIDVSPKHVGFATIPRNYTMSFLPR

Cytochrome P450 2C19 = Cytochrome P450 2C19 (Homo sapiens, UniProt P33261); assay: Inhibition of CYP2C19 at 10 to 20 uM; assay type: ADME
Cytochrome P450 2C9 = Cytochrome P450 2C9 (Homo sapiens, UniProt P11712); assay: Inhibition of CYP2C9 at 10 to 20 uM; assay type: ADME
Cytochrome P450 2D6 = Cytochrome P450 2D6 (Homo sapiens, UniProt P10635); assay: Inhibition of CYP2D6 at 10 to 20 uM; assay type: ADME
Cytochrome P450 2E1 = Cytochrome P450 2E1 (Homo sapiens, UniProt P05181); assay: Inhibition of CYP2E1 at 10 to 20 uM; assay type: ADME
Cytochrome P450 3A4 = Cytochrome P450 3A4 (Homo sapiens, UniProt P08684); assay: Inhibition of CYP3A4 at 10 to 20 uM; assay type: ADME
[18] = Bioavailability in dog; assay type: ADME, organism-based, Canis lupus familiaris; settings: in vivo
[19] = Solubility in water at pH 7; assay type: physicochemical
[20] = Photostability of the UV light irradiated compound; assay type: ADME
Rattus norvegicus [21] = assay: CNS toxicity assessed as hypoactivity in rat at 9.4 mg/kg; assay type: organism-based; parameters: dose 9.4 mg/kg; settings: in vivo
Rattus norvegicus [22] = assay: CNS toxicity assessed as piloerection in rat at 9.4 mg/kg; assay type: organism-based; parameters: dose 9.4 mg/kg; settings: in vivo
Rattus norvegicus [23] = assay: CNS toxicity assessed as hypoactivity in rat at 2.8 mg/kg; assay type: organism-based; parameters: dose 2.8 mg/kg; settings: in vivo
Rattus norvegicus [24] = assay: CNS toxicity assessed as piloerection in rat at 2.8 mg/kg; assay type: organism-based; parameters: dose 2.8 mg/kg; settings: in vivo
Plasma [25] = assay: Drug level in rat plasma at 0.1 mg/kg; assay type: ADME, organism-based; parameters: dose 0.1 mg/kg; settings: in vivo

Cytochrome P450 2E1, sequence (P05181 whole entry): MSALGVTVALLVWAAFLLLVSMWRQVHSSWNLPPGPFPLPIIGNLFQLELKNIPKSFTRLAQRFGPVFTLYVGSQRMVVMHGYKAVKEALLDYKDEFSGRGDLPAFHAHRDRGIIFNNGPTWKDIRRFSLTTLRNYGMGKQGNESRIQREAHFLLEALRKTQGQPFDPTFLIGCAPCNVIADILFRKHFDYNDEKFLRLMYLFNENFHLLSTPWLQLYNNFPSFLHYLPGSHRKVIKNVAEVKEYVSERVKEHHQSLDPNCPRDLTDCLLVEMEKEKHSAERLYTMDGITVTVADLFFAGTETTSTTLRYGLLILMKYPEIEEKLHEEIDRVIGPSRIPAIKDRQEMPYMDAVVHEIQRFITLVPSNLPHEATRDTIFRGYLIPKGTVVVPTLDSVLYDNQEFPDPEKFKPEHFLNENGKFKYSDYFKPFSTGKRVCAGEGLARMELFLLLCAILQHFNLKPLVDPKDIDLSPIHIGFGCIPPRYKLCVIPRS
Cytochrome P450 2C19, sequence (P33261 whole entry): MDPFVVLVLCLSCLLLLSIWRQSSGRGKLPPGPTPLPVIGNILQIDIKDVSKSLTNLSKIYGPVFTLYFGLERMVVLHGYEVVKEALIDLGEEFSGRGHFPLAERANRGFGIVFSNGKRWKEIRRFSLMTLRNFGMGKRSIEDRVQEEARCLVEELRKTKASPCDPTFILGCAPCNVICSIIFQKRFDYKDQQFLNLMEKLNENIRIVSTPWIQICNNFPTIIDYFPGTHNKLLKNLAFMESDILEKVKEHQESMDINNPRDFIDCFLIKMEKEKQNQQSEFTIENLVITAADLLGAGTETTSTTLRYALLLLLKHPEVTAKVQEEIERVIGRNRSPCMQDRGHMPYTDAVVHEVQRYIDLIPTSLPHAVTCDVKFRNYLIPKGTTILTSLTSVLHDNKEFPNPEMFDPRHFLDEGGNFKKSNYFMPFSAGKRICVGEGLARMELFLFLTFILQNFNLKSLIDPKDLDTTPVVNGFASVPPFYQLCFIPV
Cytochrome P450 2C9, sequence (P11712 whole entry): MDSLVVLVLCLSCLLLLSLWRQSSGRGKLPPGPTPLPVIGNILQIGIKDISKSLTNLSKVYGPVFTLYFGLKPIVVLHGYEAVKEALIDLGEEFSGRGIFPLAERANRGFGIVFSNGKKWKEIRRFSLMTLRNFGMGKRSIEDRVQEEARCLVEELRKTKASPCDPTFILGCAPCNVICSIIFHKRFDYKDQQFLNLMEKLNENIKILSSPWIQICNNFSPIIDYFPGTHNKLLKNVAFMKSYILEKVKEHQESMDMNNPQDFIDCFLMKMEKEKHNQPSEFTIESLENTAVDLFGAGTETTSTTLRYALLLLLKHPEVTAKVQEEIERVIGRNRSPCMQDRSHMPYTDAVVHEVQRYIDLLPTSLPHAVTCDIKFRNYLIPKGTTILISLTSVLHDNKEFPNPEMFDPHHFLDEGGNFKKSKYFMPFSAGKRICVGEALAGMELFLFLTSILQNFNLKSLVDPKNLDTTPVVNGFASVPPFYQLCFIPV
Cytochrome P450 3A4, sequence (P08684 whole entry): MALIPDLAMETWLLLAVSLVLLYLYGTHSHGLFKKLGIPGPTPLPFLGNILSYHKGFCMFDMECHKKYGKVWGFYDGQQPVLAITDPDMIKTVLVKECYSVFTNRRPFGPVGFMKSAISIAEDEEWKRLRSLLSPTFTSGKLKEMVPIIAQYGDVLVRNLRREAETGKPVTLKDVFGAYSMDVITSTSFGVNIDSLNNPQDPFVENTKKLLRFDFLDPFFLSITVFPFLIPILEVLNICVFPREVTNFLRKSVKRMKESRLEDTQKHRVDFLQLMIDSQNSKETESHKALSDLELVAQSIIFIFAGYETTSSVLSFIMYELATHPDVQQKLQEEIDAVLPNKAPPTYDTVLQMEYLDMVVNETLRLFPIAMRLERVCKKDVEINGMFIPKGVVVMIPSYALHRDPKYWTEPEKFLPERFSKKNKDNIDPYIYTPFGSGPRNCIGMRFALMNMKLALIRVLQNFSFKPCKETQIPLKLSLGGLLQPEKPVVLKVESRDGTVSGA
Cytochrome P450 2D6, sequence (P10635 whole entry): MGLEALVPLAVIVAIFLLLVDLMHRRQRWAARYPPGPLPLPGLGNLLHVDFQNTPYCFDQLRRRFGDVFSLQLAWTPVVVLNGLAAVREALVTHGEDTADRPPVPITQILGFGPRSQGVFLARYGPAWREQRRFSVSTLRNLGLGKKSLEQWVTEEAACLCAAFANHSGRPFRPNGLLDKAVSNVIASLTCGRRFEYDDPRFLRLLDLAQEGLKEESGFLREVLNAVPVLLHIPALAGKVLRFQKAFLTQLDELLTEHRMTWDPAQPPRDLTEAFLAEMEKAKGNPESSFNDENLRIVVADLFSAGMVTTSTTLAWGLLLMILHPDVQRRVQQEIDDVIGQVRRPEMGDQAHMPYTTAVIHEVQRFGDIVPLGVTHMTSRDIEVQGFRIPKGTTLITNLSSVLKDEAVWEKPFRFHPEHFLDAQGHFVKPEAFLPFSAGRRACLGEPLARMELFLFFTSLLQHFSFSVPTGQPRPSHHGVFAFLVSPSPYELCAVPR

With `Cc1cc2ncc(-c3ccc4cc(CCN5CCC[C@H]5C)ccc4n3)c(C)n2n1` the fraction unbound [1] was 0.45, the fraction unbound [2] was 0.3 and the Kp [3] was 1.6. For the same compound, the half-life [4] was 5.3 h, the Vbeta (Rattus norvegicus [5]) was 6.3 L/kg and the clearance [6] was 14 mL/min/kg. For the same compound, the bioavailability [7] was 90%, the Drug uptake (Brain [8]) was 174 ng/g and the Kp [9] was 1.5. The Drug uptake (Brain [10]) was 440 ng/g, the fraction unbound [11] was 0.4 and the Activity (Rattus norvegicus [12]) was “Active”. For the same compound, the Activity (Rattus norvegicus [13]) was “Active”, the Activity (Rattus norvegicus [14]) was “Active” and the Cp (Plasma [15]) was 19.2 ng/mL. The inhibition at 10 µM (L-type calcium channel) was 63%, the inhibition [16] was 74% and the inhibition [17] was 69%. The inhibition (Homo sapiens) was 96%, the Activity (Cytochrome P450 1A2) was “Not Active” and the Activity (Cytochrome P450 2A6) was “Not Active”. For the same compound, the Activity (Cytochrome P450 2C19) was “Not Active”, the Activity (Cytochrome P450 2C9) was “Not Active” and the Activity (Cytochrome P450 2D6) was “Not Active”. For the same compound, the Activity (Cytochrome P450 2E1) was “Not Active”, the Activity (Cytochrome P450 3A4) was “Not Active” and the bioavailability [18] was 72%. For the same compound, the solubility [19] was 8.7 mg/mL (≈ 22.6 mM), the Activity [20] was “Not Active” and the Activity (Rattus norvegicus [21]) was “Toxic”. The Activity (Rattus norvegicus [22]) was “Toxic”, the Activity (Rattus norvegicus [23]) was “Non-toxic” and the Activity (Rattus norvegicus [24]) was “Non-toxic”.

Compound `Cc1nn(C)cc1-c1ccc2cc(CCN3CCC[C@H]3C)ccc2n1` has a fraction unbound [1] of 0.5, a fraction unbound [2] of 0.38 and a Kp [3] of 1.8. For the same compound, the half-life [4] was 1.7 h, the Vbeta (Rattus norvegicus [5]) was 9 L/kg and the clearance [6] was 61.7 mL/min/kg. For the same compound, the bioavailability [7] was 58%, the Drug uptake (Brain [10]) was 425 ng/g and the fraction unbound [11] was 0.42. The Activity (Rattus norvegicus [12]) was “Active”, the Activity (Rattus norvegicus [13]) was “Active” and the Activity (Rattus norvegicus [14]) was “Active”. For the same compound, the Cp (Plasma [25]) was 2.5 ng/mL, the inhibition (Homo sapiens) was 86% and the Activity (Cytochrome P450 1A2) was “Not Active”. The Activity (Cytochrome P450 2A6) was “Not Active”, the Activity (Cytochrome P450 2C19) was “Not Active” and the Activity (Cytochrome P450 2C9) was “Not Active”. The Activity (Cytochrome P450 2D6) was “Not Active”, the Activity (Cytochrome P450 2E1) was “Not Active” and the Activity (Cytochrome P450 3A4) was “Not Active”. The bioavailability [18] was 77%, the solubility [19] was 21 mg/mL (≈ 62.8 mM) and the Activity [20] was “Not Active”. The Activity (Rattus norvegicus [21]) was “Toxic” and the Activity (Rattus norvegicus [23]) was “Non-toxic”.

With `C[C@@H]1CCCN1CCc1cc2cc(-c3ccc(C#N)cc3)ccc2o1` the fraction unbound [1] was 0.06, the fraction unbound [2] was 0.06 and the Vbeta (Rattus norvegicus [5]) was 11.6 L/kg. For the same compound, the clearance [6] was 25 mL/min/kg, the Drug uptake (Brain [8]) was 1728 ng/g and the Drug uptake (Brain [10]) was 3082 ng/g. It also gave a fraction unbound [11] of 0.09.

In the case of `Cc1c(-c2ccc3cc(CCN4CCC[C@H]4C)ccc3n2)cnn1-c1ccccn1`, the half-life [4] is reported as 2.4 h, the Vbeta (Rattus norvegicus [5]) is reported as 4.1 L/kg and the clearance [6] is reported as 19.7 mL/min/kg. It also gave a bioavailability [7] of 75%, a Drug uptake (Brain [8]) of 1659 ng/g and a Kp [9] of 23.
